Measured values published in ChEMBL document CHEMBL1156262, “Substituted benzothiophene or benzofuran derivatives as a novel class of bone morphogenetic protein-2 up-regulators: synthesis, structure-activity relationships, and preventive bone loss efficacies in senescence accelerated mice (SAMP6) and ovariectomized rats” (J Med Chem, 2010).
Activity calls are given as the source filed them. No cut-off for these calls is given here.

Columns and labels:
[1] = test system: Rattus norvegicus; test: Toxicity in rat assessed as pathological changes in kidney at 150 mg/kg/day, po after 3 months by histomorphology; type: organism-based; design: route oral; conditions: in vivo
How it was run: (§1)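 Rats, n = 7, given oral doses of 150 mg/kg/day for 3 months. Heart, liver, spleen, lung and kidney examined histologically for pathological change.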

[2] = test system: Mus musculus; test: Toxicity in SAMP6 mouse assessed as pathological changes in spleen at 30 mg/kg/day, po after 3 months by histomorphology; type: organism-based; design: route oral; conditions: in vivo
How it was run: (§2)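 SAMP6 mice, n = 5 per group, dosed orally at 30 mg/kg/day in 0.5% methylcellulose for 3 months. Heart, liver, spleen, lung and kidney harvested, weighed and examined histologically. Organ/body weight indexes, body weight, and 24 h water and food intake (g/g body weight) compared with vehicle controls.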

[3] = test system: Rattus norvegicus; test: Induction of bone formation in ovariectomized rat assessed as increase in trabecular bone volume percentage at 7.5 mg/kg/day, po after 3 months; type: functional, organism-based; conditions: Trabecula
How it was run: (§3)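 Female rats (205–235 g) randomized by body weight, n = 7 per group: sham, ovariectomized with vehicle, ovariectomized with raloxifene 5 mg/kg/day, and ovariectomized with compound at 7.5, 15 or 30 mg/kg/day. All dosing oral for 3 months. Undecalcified proximal tibia sections analysed by histomorphometry, with comparisons against the sham and ovariectomized groups.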

[4] = Toxicity in po dosed Kunming mouse assessed as mortality treated for 3 days measured after 17 days; type: organism-based; conditions: in vivo
How it was run: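 Male and female Kunming mice (18-21 g), six per group (three males, three females), were dosed orally at 500 or 700 (mg/kg)/day for 3 days. They were closely watched for deaths over the 3 dosing days and the following 14 days (17 days in total).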

[5] = test system: Mus musculus; test: Induction of bone mineral density in SAMP6 mouse assessed as whole body BMD at 30 mg/kg/day, po measured after 3 months; type: functional
How it was run: (§4)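 SAMP6 mice, 5 months old, n = 5 per group, given compound in 0.5% methylcellulose by gavage daily. Dual-energy X-ray absorptiometry under pentobarbital anaesthesia (50 mg/kg ip), animals prone, at 0, 4, 8 and 12 weeks of treatment. Regions of interest were whole body, spine and left hind leg.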

[6] = test system: Mus musculus; test: Induction of BMP2 expression in SAMP6 mouse bone marrow stroma at 30 mg/kg/day, po after 3 months by immunohistochemical analysis; type: functional, organism-based
How it was run: (§5)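 SAMP6 mice, 5 months old, male and female, n = 5 per group (3 male, 2 female). Dosed by gavage with compound suspended in 0.5% methylcellulose daily for 3 months; the vehicle group received methylcellulose only. Proximal third of the left femur fixed in 4% neutral paraformaldehyde for 24 h, decalcified in 10% EDTA at 4 °C for 4 weeks, then frozen-sectioned at 5 μm. Stained with rabbit polyclonal anti-BMP-2 and an alkaline phosphatase secondary. BMP-2-positive area was taken as a percentage of bone tissue area, averaged over five fields below the epiphyseal plate.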

[7] = test system: Mus musculus; test: Induction of bone formation in SAMP6 mouse right femora assessed as trabecular formation surface percentage at 30 mg/kg/day, po measured after 3 months by bone histomorphometry; type: functional, Trabecula
How it was run: (§6)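 SAMP6 mice, 5 months old, n = 5 per group (3 male, 2 female), randomized by initial BMD. Given compound in 0.5% methylcellulose by gavage daily for 3 months. Proximal third of the right femur fixed in 4% paraformaldehyde, cut as undecalcified sections, and scored by image analysis for histomorphometry.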

[8] = test system: Mus musculus; test: Induction of bone formation in SAMP6 mouse right femora assessed as trabecular bone volume percentage at 30 mg/kg/day, po measured after 3 months by bone histomorphometry; type: functional, Trabecula; how it was run: as §6
[9] = test system: Mus musculus; test: Toxicity in SAMP6 mouse assessed as pathological changes in heart at 30 mg/kg/day, po after 3 months by histomorphology; type: organism-based; design: route oral; conditions: in vivo; how it was run: as §2
[10] = test system: Mus musculus; test: Induction of bone mineral density in SAMP6 mouse assessed as left hind leg BMD at 30 mg/kg/day, po measured after 3 months; type: functional; how it was run: as §4
[11] = test system: Mus musculus; test: Induction of bone mineral density in SAMP6 mouse assessed as whole body BMD at 30 mg/kg/day, po measured after 2 months
[12] = Induction of BMP2 expression in mouse calcarial MC3T3-E1 cells stably transfected with mouse BMP2 promotor-luciferase assessed as upregulation rate at 4 uM; type: functional, cell-based
How it was run: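 Reporter assay in murine calvarial MC3T3-E1 cells stably carrying the mouse BMP-2 promoter fused to firefly luciferase (pGL4BMP-2). Cells grown in DMEM with 10% heat-inactivated FBS at 37 °C and 5% CO2. Test compounds at 4.0 μM; lovastatin at 0.4 μM as positive control; 0.1% DMSO as negative control. Up-regulation rate = (RLU of test − RLU of negative control)/RLU of negative control × 100.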

[13] = test system: Mus musculus; test: Toxicity in SAMP6 mouse assessed as pathological changes in kidney at 30 mg/kg/day, po after 3 months by histomorphology; type: organism-based; design: route oral; conditions: in vivo; how it was run: as §2
[14] = test system: Mus musculus; test: Induction of bone formation in SAMP6 mouse right femora assessed as average osteoid width at 30 mg/kg/day, po measured after 3 months by bone histomorphometry; type: functional; how it was run: as §6
[15] = test system: Rattus norvegicus; test: Toxicity in rat assessed as pathological changes in spleen at 150 mg/kg/day, po after 3 months by histomorphology; type: organism-based; design: route oral; conditions: in vivo; how it was run: as §1
[16] = test system: Mus musculus; test: Toxicity in SAMP6 mouse assessed as pathological changes in lung at 30 mg/kg/day, po after 3 months by histomorphology; type: organism-based; design: route oral; conditions: in vivo; how it was run: as §2
[17] = test system: Rattus norvegicus; test: Induction of bone formation in ovariectomized rat assessed as decrease in trabecular resorption surface percentage at 7.5 mg/kg/day, po after 3 months; type: functional, organism-based; conditions: Trabecula; how it was run: as §3
[18] = test system: Mus musculus; test: Induction of bone mineral density in SAMP6 mouse assessed as whole body BMD at 10 mg/kg/day, po measured after 1 month; type: functional, organism-based; conditions: 30 mg/kg, in the assay text read “30 mg/kg/day” for “10 mg/kg/day”; how it was run: as §4
[19] = test system: Rattus norvegicus; test: Toxicity in rat assessed as pathological changes in liver at 150 mg/kg/day, po after 3 months by histomorphology; type: organism-based; design: route oral; conditions: in vivo; how it was run: as §1
[20] = test system: Mus musculus; test: Toxicity in SAMP6 mouse assessed as change in 24 hrs water consumption at 30 mg/kg/day, po after 3 months; type: organism-based; design: route oral; conditions: in vivo; how it was run: as §2
[21] = test system: Mus musculus; test: Induction of bone mineral density in SAMP6 mouse assessed as spine BMD at 30 mg/kg/day, po measured first 2 months; type: functional, organism-based; how it was run: as §4
[22] = test system: Rattus norvegicus; test: Toxicity in rat assessed as pathological increase in body weight at 150 mg/kg/day, po after 3 months; type: organism-based; design: route oral; conditions: in vivo
How it was run: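 Female rats (n = 7) were dosed orally once daily at 150 (mg/kg)/day for 3 months. Body weight, behaviour and fur were observed throughout. At the end, hearts, livers, spleens, lungs and kidneys were sectioned for histological examination of pathological changes.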

[23] = test system: Mus musculus; test: Induction of BMP2 expression in SAMP6 mouse osteoblast at 30 mg/kg/day, po after 3 months by immunohistochemical analysis; type: functional, organism-based; how it was run: as §5
[24] = test system: Rattus norvegicus; test: Prevention of bone loss in ovariectomized rat assessed as increase in number, thickness, area and connectivity of trabecula at 30 mg/kg/day, po after 3 months by histomorphometry Leica Qwin image analysis; type: functional, organism-based; how it was run: as §3
[25] = test system: Mus musculus; test: Toxicity in SAMP6 mouse assessed as change in 24 hrs food consumption at 30 mg/kg/day, po after 3 months; type: organism-based; design: route oral; conditions: in vivo; how it was run: as §2
[26] = test system: Mus musculus; test: Induction of BMP2 expression in SAMP6 mouse osteoblast at 10 mg/kg/day, po after 3 months by immunohistochemical analysis; type: functional, organism-based; how it was run: as §5
[27] = test system: Mus musculus; test: Toxicity in SAMP6 mouse assessed as increase in body weight at 30 mg/kg/day, po after 3 months; type: organism-based; design: route oral; conditions: in vivo; how it was run: as §2

In the case of `CC(=O)c1cc2ccccc2s1`, the Activity [1] is reported as “Non-toxic”, the Activity [2] is reported as “Non-toxic” and the Activity [3] is reported as “Active”. For the same compound, the LD50 at 408 h [4] was over 5000 mg/kg, the Activity [5] was 0.068 g/cm2 and the Activity [6] was “Active”. The Activity [7] was 5.89%, the Activity [8] was 4.95% and the Activity [9] was “Non-toxic”. The Activity [10] was 0.05 g/cm2, the Activity [11] was “Active” and the Activity [12] was 35.6%. The Activity [13] was “Non-toxic”, the Activity [14] was 5.55 µm and the Activity [15] was “Non-toxic”. The Activity [16] was “Non-toxic”, the Activity [17] was “Active” and the Activity [18] was “Active”. For the same compound, the Activity [19] was “Non-toxic”, the Activity [20] was “Non-toxic” and the Activity [21] was “Active”. For the same compound, the Activity [22] was “Non-toxic”, the Activity [23] was “Active” and the Activity [24] was “Active”. For the same compound, the Activity [25] was “Non-toxic”, the Activity [26] was “Active” and the Activity [27] was “Non-toxic”.
